In ChEMBL document CHEMBL5154790 (J Med Chem, 2022):
The source made the active and inactive calls. The calls are words filed in the database; no cut-off is given here.

Experiments:
[1] = Cytotoxicity against human SH-SY5Y cells assessed as reduction in cell viability incubated for 24 hrs by propidium iodide staining based fluorescence analysis; type: toxicity; settings: read-out: LD50
Mus musculus [2] = assay: Antialzheimer activity against SAMP8 mouse assessed as reduction in tau phosphorylation ar Ser396 residue at 2 mg/kg, po measured after 4 weeks by Western blot analysis; type: functional, organism-based
In short: (§1)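 SAMP8 mice received oral dosing daily for 4 weeks at 2 mg kg⁻¹ day⁻¹, with vehicle-treated SAMP8 mice as controls. Hippocampal protein levels were expressed relative to the SAMP8 control group, set to 100%; for tau this is the p-Tau (Ser396 and Ser404) ratio. Values are mean ± SEM, tested against control.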

Mus musculus [3] = assay: Antineuroinflammatory activity in SAMP8 mouse assessed as decrease in NFkappaB protein expression hippocampus tissue at 2 mg/kg, po measured after 4 weeks by Western blot analysis; type: functional, organism-based; in short: as §1
Mus musculus [4] = assay: Antineuroinflammatory activity in SAMP8 mouse assessed as decrease in IL-6 gene expression hippocampus tissue at 2 mg/kg, po measured after 4 weeks by RT-PCR analysis; type: functional, organism-based
In short: (§2)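 Hippocampal gene expression was measured by real-time PCR in SAMP8 mice after daily oral treatment for 4 weeks (2 mg kg⁻¹ day⁻¹), compared with vehicle-treated SAMP8 controls. Values are mean ± SEM.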

Mus musculus [5] = assay: Cognitive enhancement effect […] of SAMP8 mouse assessed as increase in novelty discrimination index at 2 mg/kg, po administered 4 weeks by Novel object recognition test; type: functional, organism-based
In short: (§3)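 SAMP8 mice were dosed orally once daily for 4 weeks at 2 mg kg⁻¹ day⁻¹; controls received vehicle. In the novel object recognition test, a familiarization phase preceded testing for short-term and long-term working memory. The discrimination index scores the ability to distinguish a known from a new object. Values are mean ± SEM.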

Mus musculus [6] = assay: Antineuroinflammatory activity in SAMP8 mouse assessed as decrease in IL-1beta gene expression hippocampus tissue at 2 mg/kg, po measured after 4 weeks by RT-PCR analysis; type: functional, organism-based; in short: as §2
Mus musculus [7] = assay: Cognitive enhancing effect in SAMP8 mouse assessed as improvement of short term memory by measuring discrimination index at 2 mg/kg, po administered for 4 weeks by novel object recognition test; type: functional, organism-based; in short: as §3
Mus musculus [8] = assay: Cognitive enhancing effect in SAMP8 mouse assessed as improvement of long term memory by measuring increased discrimination index at 2 mg/kg, po administered for 4 weeks by novel object recognition test; type: functional, organism-based; in short: as §3
Mus musculus [9] = assay: Antineuroinflammatory activity in SAMP8 mouse assessed as increase in synaptophysin expression in hippocampus tissue at 2 mg/kg, po measured after 4 weeks by Western blot analysis; type: functional, organism-based; in short: as §1
Mus musculus [10] = assay: Antialzheimer activity against SAMP8 mouse assessed as decrease in hippocampal sAPPbeta levels at 2 mg/kg, po measured after 4 weeks by Western blot analysis; type: functional, organism-based; in short: as §1
Mus musculus [11] = assay: Antialzheimer activity against SAMP8 mouse assessed as increase in hippocampal sAPPalpha levels at 2 mg/kg, po measured after 4 weeks by Western blot analysis; type: functional, organism-based; in short: as §1
Mus musculus [12] = assay: Antineuroinflammatory activity in SAMP8 mouse assessed as decrease in Gfap gene expression hippocampus tissue at 2 mg/kg, po measured after 4 weeks by RT-PCR analysis; type: functional, organism-based; in short: as §2
[13] = molecular target: Cholinesterase (Homo sapiens) (UniProt P06276); assay: Inhibition of human recombinant BChE at 100 uM using butyrylthiocholine iodide as substrate preincubated for 20 mins followed by substrate addition and measured every 240 sec by Ellman's method relative to control
Cholinesterase (Homo sapiens), sequence (P06276 whole entry): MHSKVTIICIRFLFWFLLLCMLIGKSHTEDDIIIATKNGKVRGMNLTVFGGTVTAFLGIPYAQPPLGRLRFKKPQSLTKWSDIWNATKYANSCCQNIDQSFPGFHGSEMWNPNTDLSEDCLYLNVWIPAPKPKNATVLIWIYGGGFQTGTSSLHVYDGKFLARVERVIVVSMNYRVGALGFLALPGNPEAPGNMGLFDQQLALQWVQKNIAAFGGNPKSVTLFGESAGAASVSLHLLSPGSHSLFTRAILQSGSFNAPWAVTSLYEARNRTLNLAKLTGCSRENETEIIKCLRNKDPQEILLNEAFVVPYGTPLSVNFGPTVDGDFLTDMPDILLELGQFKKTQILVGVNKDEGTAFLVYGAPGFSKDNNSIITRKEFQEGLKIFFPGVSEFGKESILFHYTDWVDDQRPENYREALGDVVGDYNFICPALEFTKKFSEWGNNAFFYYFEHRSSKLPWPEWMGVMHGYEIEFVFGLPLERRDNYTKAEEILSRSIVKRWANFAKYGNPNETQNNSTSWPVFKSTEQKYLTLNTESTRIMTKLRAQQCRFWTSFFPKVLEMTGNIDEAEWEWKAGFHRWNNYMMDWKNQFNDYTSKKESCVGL

In the case of CC1=C[C@@H]2Cc3nc4cc(Cl)ccc4c(NCCCCC(=O)N4CCC(NC(=O)Nc5ccc(OC(F)(F)F)cc5)CC4)c3[C@H](C1)C2, the CC50 at 24 h [1] is reported as > 100 µM.

With O=C(Nc1ccc(OC(F)(F)F)cc1)NC1CCN(C(=O)CCNc2c3c(nc4cc(Cl)ccc24)CCCC3)CC1 the CC50 at 24 h [1] was 92.8 µM.

For O=C(Nc1ccc(OC(F)(F)F)cc1)NC1CCN(C(=O)CCCNc2c3c(nc4cc(Cl)ccc24)CCCC3)CC1, the CC50 at 24 h [1] was > 100 µM.

For O=C(Nc1ccc(OC(F)(F)F)cc1)NC1CCN(C(=O)CCCCNc2c3c(nc4cc(Cl)ccc24)CCCC3)CC1, the Activity (Mus musculus [2]) was “Active”, the Activity (Mus musculus [3]) was “Active” and the Activity (Mus musculus [4]) was “Active”. For the same compound, the CC50 at 24 h [1] was > 100 µM, the Activity (Mus musculus [5]) was “Active” and the Activity (Mus musculus [6]) was “Active”. The Activity (Mus musculus [7]) was “Active”, the Activity (Mus musculus [8]) was “Active” and the Activity (Mus musculus [9]) was “Active”. For the same compound, the Activity (Mus musculus [10]) was “Active”, the Activity (Mus musculus [11]) was “Active” and the Activity (Mus musculus [12]) was “Active”.

With CC(=O)N1CCC(NC(=O)Nc2ccc(OC(F)(F)F)cc2)CC1 the inhibition [13] was < 10%.
